# Rows were chosen to be rich in hits. Some 0.58% of all compounds tested hit in one or more screens of this group.
# miR122 inh – miR-122 inhibition in Huh7 cells | Huh7 miR-122 Renilla luciferase sensor, 48 h; neutral wells = 0, positive control = 100 | activation (reporter increase), % at 12.5 µM | actives 0.3% (n = 340,000);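 active = mean replicate activation score at least 90 and every replicate individually at or above 90; inconclusive = only one of the two criteria met; inactive = neither criterion met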;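 note: higher luciferase means less miR-122 activity so hits act as miR-122 inhibitors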
# PDI inh – inhibitors of human protein disulfide isomerase; P07237; PDI insulin aggregation turbidity, A650, 90 min; inhibition, % at 10 µM; actives 0.052% (n = 350,000); AID 588391;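 active = mean inhibition across replicates of 30% or more, whatever share of single replicates reach that level; inconclusive = mean inhibition below 30% while every single replicate reaches 30%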
# Target sequence (P07237 whole entry, looked up): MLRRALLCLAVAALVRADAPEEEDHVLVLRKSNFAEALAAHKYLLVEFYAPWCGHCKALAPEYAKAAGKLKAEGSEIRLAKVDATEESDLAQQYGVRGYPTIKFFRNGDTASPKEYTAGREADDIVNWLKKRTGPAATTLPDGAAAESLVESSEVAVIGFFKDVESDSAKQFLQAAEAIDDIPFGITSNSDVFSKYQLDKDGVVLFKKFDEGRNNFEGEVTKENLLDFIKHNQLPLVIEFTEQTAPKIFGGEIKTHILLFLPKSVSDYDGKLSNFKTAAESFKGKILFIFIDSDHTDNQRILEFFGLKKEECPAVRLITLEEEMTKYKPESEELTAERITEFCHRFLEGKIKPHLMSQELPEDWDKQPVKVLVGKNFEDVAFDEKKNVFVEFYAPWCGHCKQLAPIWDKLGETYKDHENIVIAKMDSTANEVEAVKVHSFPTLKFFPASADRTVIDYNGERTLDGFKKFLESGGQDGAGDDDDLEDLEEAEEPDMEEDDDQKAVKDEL
# Cneo AK release – causes C. neoformans cell lysis | adenylate kinase release luminescence, 4 h; normalised: neutral wells 0, clomiphene wells 100 | lysis activity, % at 15 µM | actives 0.2% (n = 360,000) | AID 651654;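 active = mean lysis activity across replicates of at least 80%, whatever share of replicates individually reach that level; inactive = mean lysis activity below 80%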
#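 Assay system: Cryptococcus neoformans yeast cells / Dosing: single-point compound dose / Timing: 4 h at 37 °C static, read 1 h later / Measured by: luminescence of released adenylate kinase using an AK detection reagent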
# PvdQ inh – P. aeruginosa PvdQ acylase inhibition. purified PvdQ acylase, fluorescence plate reader. inhibition, % at 10 µM. actives 0.063% (n = 340,000). AID 488965; in the data active = inhibition above about 30%, passing the limit was not always enough; inconclusive = no clear call, values can overlap the other calls;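 note: 0% = vehicle neutral wells and 100% = reference inhibitor wells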
# PglD DTNB – PglD (C. jejuni) enzyme inhibition; actives 0.098% (n = 360,000); AID 602405; inhibition, % at 12.5 µM; purified PglD enzyme, DTNB colorimetric CoA detection; in the data active = inhibition above about 16%, passing the limit was not always enough; inconclusive = no clear call, values can overlap the other calls
# ERp5 block – inhibitors of human ERp5. Q15084. ERp5 insulin aggregation, absorbance 650 nm, 90 min. inhibition, % at 9.99 µM. actives 0.05% (n = 350,000);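 active = mean replicate inhibition above about 25%, with every replicate also reaching it, limit read from the data, passing the limit was not always enough; inconclusive = only one of those two criteria met; inactive = neither criterion met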
# PglD confirm – confirmation of Campylobacter jejuni PglD acetyltransferase inhibitors; shares compounds with PglD DTNB; Purified C. jejuni PglD, DTNB absorbance 412 nm; inhibition, % at 20 µM; 320 tested, under 10 active; AID 743156;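 active = mean inhibition across replicates of at least 20% with every single replicate also at 20% or more; inconclusive = mean inhibition at least 20% but some replicate falls below 20%; inactive = mean inhibition under 20% and not all replicates reach it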;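 note: initial rate of CoA release by acetyl transfer from AcCoA to the UDP-4-amino sugar; 0% = median of neutral control wells and 100% = median of positive control wells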
# The depositor's hits bear a star; ? = inconclusive; / = not tested or not shown; [ ] = another dose, or the depositor's remark.
SMILES,miR122 inh,PDI inh,Cneo AK release,PvdQ inh,PglD DTNB,ERp5 block,PglD confirm
O=S(=O)(Nc1cccnc1)c1ccc(Br)c2ccccc12,15,2,3,-1,66*,2,9
Cn1nnnc1SCCNS(=O)(=O)c1ccccc1,4,1,12,-10,22*,/,?
COC(=O)c1c(C(=O)OC)c(C)n(Cc2cccnc2)c1C,0,-3,0,-9,31*,/,-2
CSCC[C@H](NC(=O)COc1cc2c(c3oc(=O)c(C)c(C)c13)CCC(C)(C)O2)C(=O)O,-9,3,4,-11,27*,-1,-1
CC(C)NC(=O)N(C)C[C@H]1Oc2ccc(NC(=O)Nc3cccc4ccccc34)cc2CC(=O)N([C@@H](C)CO)C[C@@H]1C,-1[16.7 µM],/,-8,/,5,-4,/
Cc1ccc2oc(=O)c(/C=C(\O)CC(C)C)nc2c1,-3,-2,1,11,21*,/,2
COCCN(C[C@H]1[C@H](c2ccccc2)[C@@H](CO)N1C(C)=O)C(=O)c1ccncc1,6[16.7 µM],/,-1,/,1,-1,/
C[C@H]1CCCCO[C@H](CN(C)Cc2ccc(C(=O)O)cc2)[C@@H](C)CN([C@@H](C)CO)C(=O)c2cc(NS(C)(=O)=O)ccc2O1,5[16.7 µM],/,0,/,2,3,/
COCCCNC(=O)c1cccc2c(-c3cccc(C(N)=O)c3)coc12,0,-6,-1,/,28*,-3,-4
CC(=O)c1cccc(-c2cnc3c(NC=O)cc(-c4ccccc4F)cn23)c1,0,-1,2,/,25*,6,2
C[C@H]1CN([C@@H](C)CO)C(=O)Cc2cc(NC(=O)Cc3ccccc3)ccc2O[C@@H]1CN(C)CC1CCCCC1,1[16.7 µM],/,-5,/,0,-5,/
CC(=O)Nc1cc(-c2ccccc2F)cn2c(-c3ccccc3)cnc12,1,-10,1,/,-1,-7,/
N#Cc1ccc(-c2ccc(C3[C@@H]4CN(C(=O)c5ccc6c(c5)OCO6)C[C@H]3N4)cc2)cc1 (some centres not stated),/,/,/,/,/,-4,/
COCC(=O)NCCNc1nc2ccc(C)cc2cc1C,2,-4,1,8,41*,/,-3
CCSC1=NCN(CCCC(=O)O)CN1,3,-7,0,-13,20*,/,-2
CC(C)CNS(=O)(=O)c1ccc(OCC(=O)Nc2ccc3c(c2)OCCO3)cc1,/,-1,/,-5,/,/,/
CNC[C@@H]1Oc2ncc(-c3ccc(C)cc3)cc2C(=O)N([C@@H](C)CO)C[C@@H]1C,13[16.7 µM],/,-4,/,-3,4,/
COc1cc(C(O)c2nc(-c3ccc(C)c(C)c3)cs2)ccc1F (configuration not stated),-2,9,0,/,25*,2,8
Cc1ccc(CCC(=O)Nc2ccc(N(C)C)cc2)o1,-8,9,0,-16,83*,14,-3
O=C(CN1CCCCC1)Nc1ccc(NC(=O)c2ccccc2Cl)cc1Cl,3,-10,-1,5,20*,-1,-2
CN1c2ccc(C#Cc3cccnc3)cc2[C@H]2[C@H](CCN2C(=O)Nc2cc(F)ccc2F)[C@@H]1CO,-4[16.7 µM],/,25,/,8,-1,/
CC(=O)Nc1sc2c(c1CN1CCN(C)CC1)CCCC2,-5,-11,7,-7,59*,/,1
C[C@@H]1CN([C@@H](C)CO)C(=O)Cc2cc(NC(=O)CCCN(C)C)ccc2O[C@H]1CN(C)S(C)(=O)=O,-5[16.7 µM],/,-6,/,0,-1,/
CCC(Oc1ccccc1F)C(=O)NCCCn1ccnc1 (configuration not stated),1,1,-4,-17,37*,3,-3
C[C@H](NC(=O)[C@H]1[C@H](CO)[C@H]2Cn3c(cccc3=O)[C@@H]1N2C(=O)C1CC1)c1ccccc1,-3[16.7 µM],/,4,/,2,0,/
SMILES,miR122 inh,PDI inh,Cneo AK release,PvdQ inh,PglD DTNB,ERp5 block,PglD confirm
Cc1ccc(C(=O)NCCNc2nc3cc(C)c(C)cc3cc2C)cc1,6,6,1,4,0,/,/
CCc1ccccc1NC(=O)C1CCN(C(=O)c2ccc([N+](=O)[O-])cc2)CC1,-4,-9,-1,11,46*,-1,2
CCOC(=O)c1c2n(c3ccc(O)cc13)CCCCC2,7,-11,-1,0,25*,/,4
C[C@H](CO)N1C[C@H](C)[C@@H](CN(C)Cc2ccccc2)OCCCC[C@H](C)Oc2ccc(NS(=O)(=O)c3cccs3)cc2C1=O,-1[16.7 µM],/,3,/,10,-4,/
O=C1C2C3C=CC(C3)C2C(=O)N1Cc1ccccc1 (configuration not stated),-6,9,2,8,22*,/,-14
O=C(CNC(=O)c1ccco1)Nc1ccc(N2CCCCCC2)cc1,20,-6,-1,2,24*,-1,-4
O=c1c(OC2OC(CO)C(O)C(O)C2OC2OC(CO)C(O)C(O)C2O)c(-c2ccc(O)cc2)oc2cc(O)cc(O)c12 (configuration not stated),-14,/,5,18,4,-1,/
C/C=C/c1cnc2c(c1)C(=O)N([C@H](C)CO)C[C@@H](C)[C@@H](CN(C)S(=O)(=O)c1ccccc1F)O2,78[16.7 µM],/,4,/,-3,0,/
